Results from ChEMBL document CHEMBL4373727, “Thienopyrimidinone Derivatives That Inhibit Bacterial tRNA (Guanine37-N1)-Methyltransferase (TrmD) by Restructuring the Active Site with a Tyrosine-Flipping Mechanism” (J Med Chem, 2019).
Converted amounts (≈) assume the structure as drawn. The source made the active and inactive calls. Unless noted, the rule behind the calls is not given here.

Legend:
Erythrocyte = experiment: Hemolytic activity in human RBC at 100 uM measured after 1 hr; type: ADME, cell-based
Method in brief: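 Fresh human RBCs were PBS-washed and resuspended to OD600 24, then mixed 1:1 by volume with compound serially diluted in PBS. Incubated 1 h at 37 °C without shaking and centrifuged at 1000g for 15 min. Triton X-100 served as positive control. Run in triplicate.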

[1] = molecular target: T1, tRNA (guanine-N(1)-)-methyltransferase (Pseudomonas aeruginosa (strain ATCC 15692 / DSM 22644 / CIP 104116 / JCM14847 / LMG 12228 / 1C / PRS 101 / PAO1)) (UniProt Q9HXQ1); experiment: Binding affinity to Pseudomonas aeruginosa tRNA (guanine(37)-N1)-methyltransferase (Leu5 to Asp25 residues) expressed in Escherichia coli BL21 (DE3) Rosetta T1R cells assessed as thermal stabilization of protein by measuring change in melting temperature at 0.1 mM by SYPRO orange based thermal shift assay
T1 sequence (whole entry): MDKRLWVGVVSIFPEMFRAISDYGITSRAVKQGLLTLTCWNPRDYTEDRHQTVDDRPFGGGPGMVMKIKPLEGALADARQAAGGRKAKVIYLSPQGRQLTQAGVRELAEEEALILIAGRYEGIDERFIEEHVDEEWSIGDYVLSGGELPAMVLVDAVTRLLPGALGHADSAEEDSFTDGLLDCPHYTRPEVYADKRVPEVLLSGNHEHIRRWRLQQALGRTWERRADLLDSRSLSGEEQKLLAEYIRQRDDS
Method in brief: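 Thermal shift: 4 μM TrmD with 5× SYPRO Orange and ligand in 50 mM Tris-HCl pH 8, 150 mM NaCl, 1 mM MgCl2, 1 mM DTT, 0.05% Tween-20. Buffer-only control. Heated from 25 to 95 °C in a real-time PCR instrument, and Tm taken as the unfolding midpoint. Ligand levels: SAH 2 mM, inhibitors 0.1 mM.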

[2] = molecular target: T1, tRNA (guanine-N(1)-)-methyltransferase (Pseudomonas aeruginosa (strain ATCC 15692 / DSM 22644 / CIP 104116 / JCM14847 / LMG 12228 / 1C / PRS 101 / PAO1)); experiment: (§1) Inhibition of Pseudomonas aeruginosa tRNA (guanine(37)-N1)-methyltransferase (Leu5 to Asp25 residues) expressed in Escherichia coli BL21 (DE3) Rosetta T1R cells assessed as reduction in S-adenosyl-L-homocysteine production up to 50 uM preincubated for 15 mins followed by 1.5 uM of tRNALeu(CAG) substrate and SAM addition and measured after 45 mins by MTase-Glo assay
Method in brief: (§2)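 MTase-Glo luminescence assay. 8 nM TrmD preincubated 15 min at ambient temperature with serially diluted inhibitor (0–500 μM) in 50 mM Tris-HCl pH 8.0, 80 mM NaCl, 1 mM MgCl2, 0.5 mM DTT, 0.01% Triton X-100. Reaction with 2 μM SAM and tRNALeu(CAG), 45 min at 37 °C. Detection 30 min in the dark, SAH read against a standard curve. IC50 by nonlinear regression. Two independent experiments in duplicate.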

Acinetobacter baumannii [3] = experiment: Antibacterial activity against Acinetobacter baumannii ATCC 17961 incubated for 24 hrs by serial broth microdilution method; type: functional
Method in brief: (§3)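 Log-phase cultures from four colonies grown overnight at 37 °C, inoculated at ~5×10^5 cells/mL in cation-adjusted Mueller–Hinton broth with serially diluted compound. Grown 24 h at 37 °C, then OD600 read. MIC50/MIC90 are the concentrations giving 50%/90% growth inhibition relative to drug-free controls. Two independent experiments in duplicate.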

Klebsiella pneumoniae [4] = experiment: Antibacterial activity against Klebsiella pneumoniae ATCC 13883 incubated for 24 hrs by serial broth microdilution method; type: functional, organism-based; method in brief: as §3
[5] = molecular target: T2, tRNA (guanine-N(1)-)-methyltransferase (Pseudomonas aeruginosa (strain ATCC 15692 / DSM 22644 / CIP 104116 / JCM14847 / LMG 12228 / 1C / PRS 101 / PAO1), UniProt Q9HXQ1); experiment: as §1, with “production” for “production up to 50 uM”; method in brief: as §2
T2 sequence (Q9HXQ1 whole entry): T1 sequence (whole entry)

Escherichia coli [6] = experiment: Antibacterial activity against Escherichia coli BW25113 incubated for 24 hrs by serial broth microdilution method; type: functional, organism-based; method in brief: as §3
Enterococcus faecalis [7] = experiment: Antibacterial activity against Enterococcus faecalis ATCC 51299 at 100 uM incubated for 24 hrs; type: functional, organism-based
Method in brief: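 Single-concentration screen in brain heart infusion broth. Log-phase cells at ~5×10^5 cells/mL were grown with 100 μM compound for 24 h at 37 °C. Growth was read as OD600 and expressed as a percentage of untreated wells. DMSO and blank controls were included.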

Staphylococcus aureus [8] = experiment: Antibacterial activity against methicillin-resistant Staphylococcus aureus ATCC 43300 incubated for 24 hrs by serial broth microdilution method; type: functional
Method in brief: (§4)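 Growth read by OD600. MRSA in cation-adjusted Mueller–Hinton broth, M. smegmatis in complete 7H9. MIC50 and MIC90 are 50% and 90% growth inhibition versus drug-free controls. Two independent experiments, each in duplicate.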

Streptococcus pneumoniae [9] = experiment: Antibacterial activity against Streptococcus pneumoniae ATCC 49619 incubated for 24 hrs by serial broth microdilution method; type: functional
Method in brief: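 Cultured in MH medium plus 3% defibrinated sheep blood at 37 °C, 5% CO2. Log-phase inoculum ~5×10^5 cells/mL was exposed to serial compound dilutions for 24 h. MIC50/MIC90 are relative to drug-free controls. Two independent experiments in duplicate.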

[10] = tested on: Mycobacterium tuberculosis; experiment: Antibacterial activity against Mycobacterium tuberculosis ATCC 27294 at 100 uM incubated for 7 days; type: functional, organism-based
Salmonella enteritidis [11] = experiment: Antibacterial activity against Salmonella enteritidis ATCC 13076 incubated for 24 hrs by serial broth microdilution method; type: functional; method in brief: as §3
Enterococcus faecalis [12] = experiment: Antibacterial activity against Enterococcus faecalis ATCC 51299 incubated for 24 hrs by serial broth microdilution method; type: functional, organism-based
Method in brief: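 Broth microdilution in brain heart infusion broth, ~5×10^5 cells/mL log-phase inoculum, serial compound dilutions, 24 h at 37 °C, OD600 read-out. MIC50/MIC90 are the concentrations giving 50%/90% growth inhibition relative to drug-free controls. Two independent experiments in duplicate.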

Streptococcus pneumoniae [13] = experiment: Antibacterial activity against Streptococcus pneumoniae ATCC 49619 at 100 uM incubated for 24 hrs; type: functional, organism-based
Method in brief: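 Single 100 μM screen in MH medium with 3% defibrinated sheep blood at 37 °C under 5% CO2, ~5×10^5 cells/mL, 24 h.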

Staphylococcus aureus [14] = experiment: Antibacterial activity against methicillin-resistant Staphylococcus aureus ATCC 43300 at 100 uM incubated for 24 hrs; type: functional, organism-based
Method in brief: (§5)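 Single-concentration growth screen: 100 μM test compound with log-phase bacteria at about 5×10^5 cells/mL. Incubation 24 h at 37 °C. Growth read by OD600 and given as percent of untreated control. MRSA was grown in cation-adjusted Mueller–Hinton broth. M. smegmatis was grown in complete Middlebrook 7H9. Ampicillin and kanamycin served as positive controls.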

Pseudomonas aeruginosa [15] = experiment: Antibacterial activity against Pseudomonas aeruginosa PA14 incubated for 24 hrs by serial broth microdilution method; type: functional, organism-based; method in brief: as §3
[16] = tested on: Mycolicibacterium smegmatis; experiment: Antibacterial activity against Mycolicibacterium smegmatis MC2 155 at 100 uM incubated for 24 hrs; type: functional, organism-based; method in brief: as §5
Acinetobacter baumannii [17] = experiment: Bactericidal activity against Acinetobacter baumannii ATCC 17961 assessed as reduction in CFU at 1 to 4 times MIC90 incubated for 24 hrs; type: functional; settings: ATCC 17961, 24 h, read-out: MBC99.9
Staphylococcus aureus [18] = experiment: Bactericidal activity against methicillin-resistant Staphylococcus aureus ATCC 43300 assessed as reduction in CFU at 1 to 4 times MIC90 incubated for 24 hrs; type: functional; settings: ATCC 43300, 24 h, read-out: MBC99.9
[19] = tested on: Mycolicibacterium smegmatis; experiment: Antibacterial activity against Mycolicibacterium smegmatis MC2 155 incubated for 24 hrs by serial broth microdilution method; type: functional; settings: MC2 155, 24 h; method in brief: as §4
Pseudomonas aeruginosa [20] = experiment: Bactericidal activity against Pseudomonas aeruginosa PA14 assessed as reduction in CFU at 1 to 4 times MIC90 incubated for 24 hrs; type: functional, organism-based
Salmonella enteritidis [21] = experiment: Bactericidal activity against Salmonella enteritidis ATCC 13076 assessed as reduction in CFU at 1 to 4 times MIC90 incubated for 24 hrs; type: functional, Salmonella enterica subsp. enterica serovar Enteritidis; settings: Salmonella enterica, ATCC 13076, 24 h; read-out: MBC99.9
[22] = tested on: Mycolicibacterium smegmatis; experiment: Bactericidal activity against Mycolicibacterium smegmatis MC2 155 assessed as reduction in CFU at 1 to 4 times MIC90 incubated for 24 hrs; type: functional; settings: MC2 155, 24 h, read-out: MBC99.9
Escherichia coli [23] = experiment: Bactericidal activity against Escherichia coli BW25113 assessed as reduction in CFU at 1 to 4 times MIC90 incubated for 24 hrs; type: functional, organism-based
[24] = tested on: Mycobacterium tuberculosis; experiment: Antibacterial activity against Mycobacterium tuberculosis ATCC 27294 incubated for 7 days by broth dilution method; type: functional; settings: ATCC 27294, 168 h
Method in brief: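 M. tuberculosis ATCC 27294 in complete 7H9 with 0.05% Tween 80, 0.5% glycerol and 10% ADC. Mid-log cells adjusted to OD600 0.1 and added 1:1 to 2-fold serial compound dilutions (highest 100 μM). Incubated 7 d at 37 °C with shaking at 80 rpm, then OD600 read. Isoniazid positive control. MIC50/MIC90 versus drug-free controls. Biological duplicates.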

Streptococcus pneumoniae [25] = experiment: Bactericidal activity against Streptococcus pneumoniae ATCC 49619 assessed as reduction in CFU at 1 to 4 times MIC90 incubated for 24 hrs; type: functional; settings: ATCC 49619, 24 h, read-out: MBC99.9
Klebsiella pneumoniae [26] = experiment: Bactericidal activity against Klebsiella pneumoniae ATCC 13883 assessed as reduction in CFU at 1 to 4 times MIC90 incubated for 24 hrs; type: functional, organism-based
Enterococcus faecalis [27] = experiment: Bactericidal activity against Enterococcus faecalis ATCC 51299 assessed as reduction in CFU at 1 to 4 times MIC90 incubated for 24 hrs; type: functional, organism-based
[28] = Salmonella enterica, ATCC 13076, 24 h

CCCCCCCCNCc1ccc(CNC(=O)c2csc3ncnc(OC)c23)cc1
Activity (Erythrocyte): Non-Toxic
ΔTm [1]: 1 to 2 °C
inhibition [2]: inactive

CCCCCCCCNCc1ccc(CNC(=O)c2csc3ncnc(OCCCCCC)c23)cc1
ΔTm [1]: 1 to 2 °C
inhibition [2]: inactive

Cl.NCCCCNCc1ccc(CNC(=O)c2csc3nc[nH]c(=O)c23)cc1
Activity (Acinetobacter baumannii [3]): inactive
Activity (Klebsiella pneumoniae [4]): inactive
IC50 [5]: 80 nM
Activity (Erythrocyte): Non-Toxic
Activity (Escherichia coli [6]): inactive
Activity (Enterococcus faecalis [7]): inactive
Activity (Staphylococcus aureus [8]): inactive
Activity (Streptococcus pneumoniae [9]): inactive
Activity [10]: inactive
Activity (Salmonella enteritidis [11]; Salmonella enterica subsp. enterica serovar Enteritidis): inactive
Activity (Enterococcus faecalis [12]): inactive
Activity (Streptococcus pneumoniae [13]): inactive
Activity (Staphylococcus aureus [14]): inactive
Activity (Pseudomonas aeruginosa [15]): inactive
Activity [16]: inactive

CCCCCCCCCCCCNCc1ccc(CNC(=O)c2csc3nc[nH]c(=O)c23)cc1
MIC50 (Acinetobacter baumannii [3]; ATCC 17961, 24 h): 75 µM (≈ 36.2 µg/mL)
MIC90 (Acinetobacter baumannii [3]; ATCC 17961, 24 h): 99 µM (≈ 47.8 µg/mL)
MBC (Acinetobacter baumannii [17]): > 100 µM
MIC50 (Klebsiella pneumoniae [4]): inactive
MIC90 (Klebsiella pneumoniae [4]): inactive
IC50 [5]: 380 nM
MBC (Staphylococcus aureus [18]): 34 µM (≈ 16.4 µg/mL)
MIC50 [19]: 17 µM (≈ 8.21 µg/mL)
MIC90 [19]: 23 µM (≈ 11.1 µg/mL)
MBC99.9 (Pseudomonas aeruginosa [20]): inactive
MIC50 (Escherichia coli [6]): inactive
MIC90 (Escherichia coli [6]): inactive
Activity (Enterococcus faecalis [7]): Active
MIC50 (Staphylococcus aureus [8]; ATCC 43300, 24 h): 5 µM (≈ 2.41 µg/mL)
MIC90 (Staphylococcus aureus [8]; ATCC 43300, 24 h): 8.5 µM (≈ 4.1 µg/mL)
MBC (Salmonella enteritidis [21]): > 100 µM
MIC50 (Streptococcus pneumoniae [9]; ATCC 49619, 24 h): 62 µM (≈ 29.9 µg/mL)
MIC90 (Streptococcus pneumoniae [9]; ATCC 49619, 24 h): 74 µM (≈ 35.7 µg/mL)
MBC [22]: 69 µM (≈ 33.3 µg/mL)
MBC99.9 (Escherichia coli [23]): inactive
Activity [10]: Active
MIC50 [24]: 44 µM (≈ 21.2 µg/mL)
MIC90 [24]: 88 µM (≈ 42.5 µg/mL)
MIC50 (Salmonella enteritidis [11]; [28]): > 100 µM
MIC90 (Salmonella enteritidis [11]; [28]): > 100 µM
MIC50 (Enterococcus faecalis [12]): inactive
MIC90 (Enterococcus faecalis [12]): inactive
MBC (Streptococcus pneumoniae [25]): > 100 µM
Activity (Streptococcus pneumoniae [13]): Active
Activity (Staphylococcus aureus [14]): Active
MBC99.9 (Klebsiella pneumoniae [26]): inactive
MBC99.9 (Enterococcus faecalis [27]): inactive
MIC50 (Pseudomonas aeruginosa [15]): inactive
MIC90 (Pseudomonas aeruginosa [15]): inactive
Activity [16]: Active

COc1ncnc2scc(C(=O)NCc3ccc(CNCc4ccccc4)cc3)c12
Activity (Erythrocyte): Non-Toxic
ΔTm [1]: 1 to 2 °C
inhibition [2]: inactive

CCCOc1ncnc2scc(C(=O)NCc3ccc(CNCc4ccccc4)cc3)c12
Activity (Erythrocyte): Non-Toxic
ΔTm [1]: 1 to 2 °C
inhibition [2]: inactive
